ChEMBL document CHEMBL2417509, “Synthesis and biological evaluation of prodigiosene conjugates of porphyrin, estrone and 4-hydroxytamoxifen” (2013)
Active and inactive are the calls of the source. The calls are words filed in the database; no cut-off is given here.

Tests used:
MCF7 = test: Cytotoxicity against human ER positive MCF7 cells assessed as cell viability at 1 uM after 72 hrs by MTT assay; type: functional, cell-based
Method in brief: (§1)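 Lines kept in DMEM with 10% fetal bovine serum and 1% penicillin/streptomycin at 37 °C, 5% CO2. Compound applied at 1 µM for 72 h, then standard MTT reduction read-out. Viability given as mean percentage of formazan formed by treated cells relative to mock-treated cells (0.1% DMSO). Run in quadruplicate, standard error, Student's t-test.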

MDA-MB-231 = test: Cytotoxicity against human ER negative MDA-MB-231 cells assessed as cell viability at 1 uM after 72 hrs by MTT assay; type: functional, cell-based; method in brief: as §1

SMILES	Activity (MCF7)	Activity (MDA-MB-231)
COc1cc(-c2ccc[nH]2)[nH]c1/C=C1\N=C(C)C(C(=O)CCC(=O)Oc2ccc3c(c2)CC[C@@H]2[C@@H]3CC[C@]3(C)C(=O)CC[C@@H]23)=C1C	inactive	Active
CC/C(=C(/c1ccc(OCCN(C)C)cc1)c1ccc(OC(=O)CCCCCCCCC(=O)C2=C(C)/C(=C/c3[nH]c(-c4ccc[nH]4)cc3OC)N=C2C)cc1)c1ccccc1	inactive	
